{"source": "ChEMBL document CHEMBL4689842", "about": "“EUbOPEN Chemogenomics Library wave 1” (2021)", "key": {"[1]": {"tested_on": "HEK-293T", "assay": "Multiplex assay against HEK293T;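 as to Population Tubulin-Different-Phenotype (%): share of the cells with healthy nuclei that show this phenotype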", "assay_type": "toxicity, cell-based", "conditions": "human", "method_in_brief": "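Live cells were stained at seeding with Hoechst33342, BioTracker Green Microtubule Cytoskeleton Dye, MitoTracker Red and Annexin V Alexa Fluor 680, then imaged on a CQ1 microscope at 37°C and 5% CO2 after compound addition. CellPathfinder machine-learning gating split cells into Hoechst high-intensity objects or normal cells. Normal cells were split into healthy, pyknosed or fragmented nuclei, and pyknosed cells into mitotic or apoptotic. Tubulin, mitochondrial-mass and membrane-permeability phenotypes are per cents of healthy-nucleus cells.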"}, "[2]": {"tested_on": "Fibroblast", "assay": "Incucyte cell viability with human fibroblast; also: filed as whole numbers so only -1 and 0 and 1 occur", "assay_type": "toxicity, cell-based", "conditions": "10 µM, compound concentration 10 uM"}, "[3]": {"conditions": "12 h, 1 µM, compound concentration 1 uM, replicate 1"}, "[4]": {"conditions": "12 h, 1 µM, compound concentration 1 uM, replicate 2"}, "[5]": {"conditions": "12 h, 10 µM, compound concentration 10 uM, replicate 1"}, "[6]": {"conditions": "12 h, 10 µM, compound concentration 10 uM, replicate 2"}, "[7]": {"conditions": "24 h, 1 µM, compound concentration 1 uM, replicate 1"}, "[8]": {"conditions": "24 h, 1 µM, compound concentration 1 uM, replicate 2"}, "[9]": {"conditions": "24 h, 10 µM, compound concentration 10 uM, replicate 1"}, "[10]": {"conditions": "24 h, 10 µM, compound concentration 10 uM, replicate 2"}}, "data": [{"compound": "Cl.Cl.NC1(c2ccc(-c3nc4ccn5c(=O)[nH]nc5c4cc3-c3ccccc3)cc2)CCC1", "values": [{"measurement": "Population Apoptotic (%)", "setting": "[1]; [3]", "value": 25, "unit": "%"}, {"measurement": "Population Fragmented Nuclei (%)", "setting": "[1]; [3]", "value": 19, "unit": "%"}, {"measurement": "Population Healthy Nuclei (%)", "setting": "[1]; [3]", "value": 63, "unit": "%"}, {"measurement": "Population Hoechst High Intensity Objects (%)", "setting": "[1]; [3]", "value": 20, "unit": "%"}, {"measurement": "Population Membrane Permeable-Phenotype (%)", "setting": "[1]; [3]", "value": 13, "unit": "%"}, {"measurement": "Population Mitochondria Different-Phenotype (%)", "setting": "[1]; [3]", "value": 10, "unit": "%"}, {"measurement": "Population Mitotic Cells (%)", "setting": "[1]; [3]", "value": 74, "unit": "%"}, {"measurement": "Population Normal (%)", "setting": "[1]; [3]", "value": 79, "unit": "%"}, {"measurement": "Population Pyknosed Nuclei (%)", "setting": "[1]; [3]", "value": 17, "unit": "%"}, {"measurement": "Population Tubulin-Different-Phenotype (%)", "setting": "[1]; [3]", "value": 15, "unit": "%"}, {"measurement": "Total Cell Count", "setting": "[1]; [3]", "value": 657}, {"measurement": "Population Apoptotic (%)", "setting": "[1]; [4]", "value": 11, "unit": "%"}, {"measurement": "Population Fragmented Nuclei (%)", "setting": "[1]; [4]", "value": 8, "unit": "%"}, {"measurement": "Population Healthy Nuclei (%)", "setting": "[1]; [4]", "value": 85, "unit": "%"}, {"measurement": "Population Hoechst High Intensity Objects (%)", "setting": "[1]; [4]", "value": 5, "unit": "%"}, {"measurement": "Population Membrane Permeable-Phenotype (%)", "setting": "[1]; [4]", "value": 6, "unit": "%"}, {"measurement": "Population Mitochondria Different-Phenotype (%)", "setting": "[1]; [4]", "value": 20, "unit": "%"}, {"measurement": "Population Mitotic Cells (%)", "setting": "[1]; [4]", "value": 88, "unit": "%"}, {"measurement": "Population Normal (%)", "setting": "[1]; [4]", "value": 94, "unit": "%"}, {"measurement": "Population Pyknosed Nuclei (%)", "setting": "[1]; [4]", "value": 6, "unit": "%"}, {"measurement": "Population Tubulin-Different-Phenotype (%)", "setting": "[1]; [4]", "value": 34, "unit": "%"}, {"measurement": "Total Cell Count", "setting": "[1]; [4]", "value": 1341}, {"measurement": "Population Apoptotic (%)", "setting": "[1]; [5]", "value": 31, "unit": "%"}, {"measurement": "Population Fragmented Nuclei (%)", "setting": "[1]; [5]", "value": 27, "unit": "%"}, {"measurement": "Population Healthy Nuclei (%)", "setting": "[1]; [5]", "value": 30, "unit": "%"}, {"measurement": "Population Hoechst High Intensity Objects (%)", "setting": "[1]; [5]", "value": 56, "unit": "%"}, {"measurement": "Population Membrane Permeable-Phenotype (%)", "setting": "[1]; [5]", "value": 18, "unit": "%"}, {"measurement": "Population Mitochondria Different-Phenotype (%)", "setting": "[1]; [5]", "value": 27, "unit": "%"}, {"measurement": "Population Mitotic Cells (%)", "setting": "[1]; [5]", "value": 68, "unit": "%"}, {"measurement": "Population Normal (%)", "setting": "[1]; [5]", "value": 43, "unit": "%"}, {"measurement": "Population Pyknosed Nuclei (%)", "setting": "[1]; [5]", "value": 42, "unit": "%"}, {"measurement": "Population Tubulin-Different-Phenotype (%)", "setting": "[1]; [5]", "value": 43, "unit": "%"}, {"measurement": "Total Cell Count", "setting": "[1]; [5]", "value": 496}, {"measurement": "Population Apoptotic (%)", "setting": "[1]; [6]", "value": 14, "unit": "%"}, {"measurement": "Population Fragmented Nuclei (%)", "setting": "[1]; [6]", "value": 5, "unit": "%"}, {"measurement": "Population Healthy Nuclei (%)", "setting": "[1]; [6]", "value": 71, "unit": "%"}, {"measurement": "Population Hoechst High Intensity Objects (%)", "setting": "[1]; [6]", "value": 65, "unit": "%"}, {"measurement": "Population Membrane Permeable-Phenotype (%)", "setting": "[1]; [6]", "value": 23, "unit": "%"}, {"measurement": "Population Mitochondria Different-Phenotype (%)", "setting": "[1]; [6]", "value": 25, "unit": "%"}, {"measurement": "Population Mitotic Cells (%)", "setting": "[1]; [6]", "value": 85, "unit": "%"}, {"measurement": "Population Normal (%)", "setting": "[1]; [6]", "value": 34, "unit": "%"}, {"measurement": "Population Pyknosed Nuclei (%)", "setting": "[1]; [6]", "value": 22, "unit": "%"}, {"measurement": "Population Tubulin-Different-Phenotype (%)", "setting": "[1]; [6]", "value": 82, "unit": "%"}, {"measurement": "Total Cell Count", "setting": "[1]; [6]", "value": 798}, {"measurement": "Population Apoptotic (%)", "setting": "[1]; [7]", "value": 23, "unit": "%"}, {"measurement": "Population Fragmented Nuclei (%)", "setting": "[1]; [7]", "value": 20, "unit": "%"}, {"measurement": "Population Healthy Nuclei (%)", "setting": "[1]; [7]", "value": 68, "unit": "%"}, {"measurement": "Population Hoechst High Intensity Objects (%)", "setting": "[1]; [7]", "value": 17, "unit": "%"}, {"measurement": "Population Membrane Permeable-Phenotype (%)", "setting": "[1]; [7]", "value": 18, "unit": "%"}, {"measurement": "Population Mitochondria Different-Phenotype (%)", "setting": "[1]; [7]", "value": 8, "unit": "%"}, {"measurement": "Population Mitotic Cells (%)", "setting": "[1]; [7]", "value": 76, "unit": "%"}, {"measurement": "Population Normal (%)", "setting": "[1]; [7]", "value": 82, "unit": "%"}, {"measurement": "Population Pyknosed Nuclei (%)", "setting": "[1]; [7]", "value": 10, "unit": "%"}, {"measurement": "Population Tubulin-Different-Phenotype (%)", "setting": "[1]; [7]", "value": 38, "unit": "%"}, {"measurement": "Total Cell Count", "setting": "[1]; [7]", "value": 645}, {"measurement": "Population Apoptotic (%)", "setting": "[1]; [8]", "value": 8, "unit": "%"}, {"measurement": "Population Fragmented Nuclei (%)", "setting": "[1]; [8]", "value": 23, "unit": "%"}, {"measurement": "Population Healthy Nuclei (%)", "setting": "[1]; [8]", "value": 73, "unit": "%"}, {"measurement": "Population Hoechst High Intensity Objects (%)", "setting": "[1]; [8]", "value": 7, "unit": "%"}, {"measurement": "Population Membrane Permeable-Phenotype (%)", "setting": "[1]; [8]", "value": 14, "unit": "%"}, {"measurement": "Population Mitochondria Different-Phenotype (%)", "setting": "[1]; [8]", "value": 4, "unit": "%"}, {"measurement": "Population Mitotic Cells (%)", "setting": "[1]; [8]", "value": 91, "unit": "%"}, {"measurement": "Population Normal (%)", "setting": "[1]; [8]", "value": 92, "unit": "%"}, {"measurement": "Population Pyknosed Nuclei (%)", "setting": "[1]; [8]", "value": 3, "unit": "%"}, {"measurement": "Population Tubulin-Different-Phenotype (%)", "setting": "[1]; [8]", "value": 46, "unit": "%"}, {"measurement": "Total Cell Count", "setting": "[1]; [8]", "value": 2029}, {"measurement": "Population Apoptotic (%)", "setting": "[1]; [9]", "value": 41, "unit": "%"}, {"measurement": "Population Fragmented Nuclei (%)", "setting": "[1]; [9]", "value": 40, "unit": "%"}, {"measurement": "Population Healthy Nuclei (%)", "setting": "[1]; [9]", "value": 21, "unit": "%"}, {"measurement": "Population Hoechst High Intensity Objects (%)", "setting": "[1]; [9]", "value": 63, "unit": "%"}, {"measurement": "Population Membrane Permeable-Phenotype (%)", "setting": "[1]; [9]", "value": 23, "unit": "%"}, {"measurement": "Population Mitochondria Different-Phenotype (%)", "setting": "[1]; [9]", "value": 38, "unit": "%"}, {"measurement": "Population Mitotic Cells (%)", "setting": "[1]; [9]", "value": 58, "unit": "%"}, {"measurement": "Population Normal (%)", "setting": "[1]; [9]", "value": 36, "unit": "%"}, {"measurement": "Population Pyknosed Nuclei (%)", "setting": "[1]; [9]", "value": 38, "unit": "%"}, {"measurement": "Population Tubulin-Different-Phenotype (%)", "setting": "[1]; [9]", "value": 41, "unit": "%"}, {"measurement": "Total Cell Count", "setting": "[1]; [9]", "value": 436}, {"measurement": "Population Apoptotic (%)", "setting": "[1]; [10]", "value": 12, "unit": "%"}, {"measurement": "Population Fragmented Nuclei (%)", "setting": "[1]; [10]", "value": 7, "unit": "%"}, {"measurement": "Population Healthy Nuclei (%)", "setting": "[1]; [10]", "value": 53, "unit": "%"}, {"measurement": "Population Hoechst High Intensity Objects (%)", "setting": "[1]; [10]", "value": 69, "unit": "%"}, {"measurement": "Population Membrane Permeable-Phenotype (%)", "setting": "[1]; [10]", "value": 29, "unit": "%"}, {"measurement": "Population Mitochondria Different-Phenotype (%)", "setting": "[1]; [10]", "value": 20, "unit": "%"}, {"measurement": "Population Mitotic Cells (%)", "setting": "[1]; [10]", "value": 88, "unit": "%"}, {"measurement": "Population Normal (%)", "setting": "[1]; [10]", "value": 30, "unit": "%"}, {"measurement": "Population Pyknosed Nuclei (%)", "setting": "[1]; [10]", "value": 39, "unit": "%"}, {"measurement": "Population Tubulin-Different-Phenotype (%)", "setting": "[1]; [10]", "value": 92, "unit": "%"}, {"measurement": "Total Cell Count", "setting": "[1]; [10]", "value": 837}, {"measurement": "Growth Rate", "setting": "[2]; 6 h, replicate number 1, timepoint 6 hours", "value": 0}, {"measurement": "Growth Rate", "setting": "[2]; 12 h, replicate number 1, timepoint 12 hours", "value": 0}, {"measurement": "Growth Rate", "setting": "[2]; 18 h, replicate number 1, timepoint 18 hours", "value": 0}, {"measurement": "Growth Rate", "setting": "[2]; 24 h, replicate number 1, timepoint 24 hours", "value": 0}]}]}
